According to ChEMBL document CHEMBL4011634 (J Med Chem, 2017):

Tests used:
[1] = molecular target: T1, A disintegrin and metalloproteinase with thrombospondin motifs 4 (Homo sapiens, UniProt O75173); experiment: Inhibition of human ADAMTS4 using VQTVTWPDMELPLPRNITEGEARGSVILTVKPIFEVSPSPLKG peptide as substrate after 3 hrs by Alphascreen assay
T1 sequence (O75173 whole entry): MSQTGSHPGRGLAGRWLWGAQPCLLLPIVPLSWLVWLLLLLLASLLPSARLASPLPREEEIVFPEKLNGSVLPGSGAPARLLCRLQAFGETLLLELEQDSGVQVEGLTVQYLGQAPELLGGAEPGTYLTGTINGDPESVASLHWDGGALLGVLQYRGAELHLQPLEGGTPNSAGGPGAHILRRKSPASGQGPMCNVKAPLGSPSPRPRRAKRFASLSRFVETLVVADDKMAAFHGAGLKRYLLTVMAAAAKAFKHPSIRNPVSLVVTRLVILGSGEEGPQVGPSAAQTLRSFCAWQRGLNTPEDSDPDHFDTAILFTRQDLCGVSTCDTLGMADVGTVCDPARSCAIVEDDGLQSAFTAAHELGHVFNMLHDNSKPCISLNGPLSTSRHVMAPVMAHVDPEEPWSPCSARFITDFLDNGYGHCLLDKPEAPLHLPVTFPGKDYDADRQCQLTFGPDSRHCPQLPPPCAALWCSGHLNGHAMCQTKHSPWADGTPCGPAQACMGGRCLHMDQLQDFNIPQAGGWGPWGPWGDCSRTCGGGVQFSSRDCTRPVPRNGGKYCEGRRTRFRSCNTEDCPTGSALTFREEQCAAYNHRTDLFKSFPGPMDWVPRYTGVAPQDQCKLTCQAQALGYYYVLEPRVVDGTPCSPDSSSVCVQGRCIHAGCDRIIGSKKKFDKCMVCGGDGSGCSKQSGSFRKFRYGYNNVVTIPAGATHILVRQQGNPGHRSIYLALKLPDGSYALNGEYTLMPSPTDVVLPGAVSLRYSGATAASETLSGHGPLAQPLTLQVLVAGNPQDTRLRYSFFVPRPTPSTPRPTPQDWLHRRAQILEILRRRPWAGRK

[2] = molecular target: Macrophage metalloelastase (Homo sapiens, UniProt P39900); experiment: Inhibition of human MMP12 using Mca-PQGL-(3-[2, 4-dinitrophenyl]-L-2, 3-diaminopropionyl)-AR-OH as substrate after 2 to 4 hrs by fluorescence assay
Chain of Macrophage metalloelastase (P39900 whole entry): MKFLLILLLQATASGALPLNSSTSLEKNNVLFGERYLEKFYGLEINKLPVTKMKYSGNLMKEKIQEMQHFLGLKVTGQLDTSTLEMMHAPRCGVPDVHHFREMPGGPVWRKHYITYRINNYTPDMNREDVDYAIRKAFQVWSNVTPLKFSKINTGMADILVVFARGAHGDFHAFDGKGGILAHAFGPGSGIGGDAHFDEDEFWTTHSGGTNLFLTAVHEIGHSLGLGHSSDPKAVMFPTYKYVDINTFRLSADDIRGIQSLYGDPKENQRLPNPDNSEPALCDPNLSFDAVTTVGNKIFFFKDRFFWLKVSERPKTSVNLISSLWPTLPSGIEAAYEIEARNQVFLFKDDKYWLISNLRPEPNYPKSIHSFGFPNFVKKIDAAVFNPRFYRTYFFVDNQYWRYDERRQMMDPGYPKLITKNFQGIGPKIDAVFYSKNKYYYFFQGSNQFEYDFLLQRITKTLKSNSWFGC

[3] = molecular target: T2, A disintegrin and metalloproteinase with thrombospondin motifs 5 (Homo sapiens, UniProt Q9UNA0); experiment: Inhibition of human ADAMTS5 using VQTVTWPDMELPLPRNITEGEARGSVILTVKPIFEVSPSPLKG peptide as substrate after 3 hrs by Alphascreen assay
T2 sequence (Q9UNA0 whole entry): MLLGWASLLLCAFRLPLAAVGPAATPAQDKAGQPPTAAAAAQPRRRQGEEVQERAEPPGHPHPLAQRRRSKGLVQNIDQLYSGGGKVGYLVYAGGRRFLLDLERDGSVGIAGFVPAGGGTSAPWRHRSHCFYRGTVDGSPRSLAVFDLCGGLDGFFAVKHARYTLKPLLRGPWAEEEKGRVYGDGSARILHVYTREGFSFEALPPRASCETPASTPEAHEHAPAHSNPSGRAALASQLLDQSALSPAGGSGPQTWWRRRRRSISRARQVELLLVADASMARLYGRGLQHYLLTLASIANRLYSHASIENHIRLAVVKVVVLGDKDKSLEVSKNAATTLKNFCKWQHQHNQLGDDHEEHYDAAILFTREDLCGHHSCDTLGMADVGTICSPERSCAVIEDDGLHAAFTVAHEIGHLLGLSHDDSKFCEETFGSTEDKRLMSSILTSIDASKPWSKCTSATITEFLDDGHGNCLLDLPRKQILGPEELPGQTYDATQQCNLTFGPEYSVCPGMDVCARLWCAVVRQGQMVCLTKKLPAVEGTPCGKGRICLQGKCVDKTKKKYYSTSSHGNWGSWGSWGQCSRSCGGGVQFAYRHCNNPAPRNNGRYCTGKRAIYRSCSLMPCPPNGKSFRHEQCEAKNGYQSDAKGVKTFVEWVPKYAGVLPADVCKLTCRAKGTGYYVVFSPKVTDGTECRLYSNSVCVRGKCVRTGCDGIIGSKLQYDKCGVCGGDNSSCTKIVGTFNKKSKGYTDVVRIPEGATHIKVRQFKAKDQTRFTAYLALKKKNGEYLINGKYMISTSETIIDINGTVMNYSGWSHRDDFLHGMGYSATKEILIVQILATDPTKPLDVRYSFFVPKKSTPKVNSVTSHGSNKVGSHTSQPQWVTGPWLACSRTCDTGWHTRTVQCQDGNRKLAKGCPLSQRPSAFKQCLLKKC

[4] = molecular target: Matrix metalloproteinase-14 (Homo sapiens, UniProt P50281); experiment: Inhibition of human MMP14 using Mca-PQGL-(3-[2, 4-dinitrophenyl]-L-2, 3-diaminopropionyl)-AR-OH as substrate after 2 to 4 hrs by fluorescence assay
Rattus norvegicus [5] = experiment: Drug metabolism in po or iv dosed bile-duct cannulated rat assessed as glutathione conjugation by HPLC-MS analysis; type: ADME, organism-based; settings: in vivo
[6] = molecular target: T2, A disintegrin and metalloproteinase with thrombospondin motifs 5; experiment: Inhibition of human ADAMTS5 using VQTVTWPDMELPLPRNITEGEARGSVILTVKPIFEVSPSPLKG peptide as substrate after 3 hrs in the presence of 50% Lewis rat plasma by Alphascreen assay
Stromelysin-1 = Stromelysin-1 (Homo sapiens, UniProt P08254); experiment: Inhibition of human MMP3 using Mca-PQGL-(3-[2, 4-dinitrophenyl]-L-2, 3-diaminopropionyl)-AR-OH as substrate after 2 to 4 hrs by fluorescence assay
Chain of Stromelysin-1 (P08254 whole entry): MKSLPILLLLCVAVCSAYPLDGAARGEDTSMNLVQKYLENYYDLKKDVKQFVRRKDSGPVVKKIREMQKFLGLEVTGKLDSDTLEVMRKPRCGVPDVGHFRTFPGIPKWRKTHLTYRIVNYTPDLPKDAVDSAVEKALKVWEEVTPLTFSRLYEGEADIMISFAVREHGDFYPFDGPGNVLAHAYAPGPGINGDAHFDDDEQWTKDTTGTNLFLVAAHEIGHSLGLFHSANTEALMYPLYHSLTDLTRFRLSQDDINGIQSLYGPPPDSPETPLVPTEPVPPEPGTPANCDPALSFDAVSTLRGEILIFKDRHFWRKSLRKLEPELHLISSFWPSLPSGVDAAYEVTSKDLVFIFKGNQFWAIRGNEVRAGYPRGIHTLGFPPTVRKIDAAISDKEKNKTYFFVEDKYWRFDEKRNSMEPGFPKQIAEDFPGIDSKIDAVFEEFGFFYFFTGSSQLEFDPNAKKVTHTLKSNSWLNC

[7] = molecular target: 72 kDa type IV collagenase (Homo sapiens, UniProt P08253); experiment: Inhibition of human MMP2 using Mca-PQGL-(3-[2, 4-dinitrophenyl]-L-2, 3-diaminopropionyl)-AR-OH as substrate after 2 to 4 hrs by fluorescence assay
Chain of 72 kDa type IV collagenase (P08253 whole entry): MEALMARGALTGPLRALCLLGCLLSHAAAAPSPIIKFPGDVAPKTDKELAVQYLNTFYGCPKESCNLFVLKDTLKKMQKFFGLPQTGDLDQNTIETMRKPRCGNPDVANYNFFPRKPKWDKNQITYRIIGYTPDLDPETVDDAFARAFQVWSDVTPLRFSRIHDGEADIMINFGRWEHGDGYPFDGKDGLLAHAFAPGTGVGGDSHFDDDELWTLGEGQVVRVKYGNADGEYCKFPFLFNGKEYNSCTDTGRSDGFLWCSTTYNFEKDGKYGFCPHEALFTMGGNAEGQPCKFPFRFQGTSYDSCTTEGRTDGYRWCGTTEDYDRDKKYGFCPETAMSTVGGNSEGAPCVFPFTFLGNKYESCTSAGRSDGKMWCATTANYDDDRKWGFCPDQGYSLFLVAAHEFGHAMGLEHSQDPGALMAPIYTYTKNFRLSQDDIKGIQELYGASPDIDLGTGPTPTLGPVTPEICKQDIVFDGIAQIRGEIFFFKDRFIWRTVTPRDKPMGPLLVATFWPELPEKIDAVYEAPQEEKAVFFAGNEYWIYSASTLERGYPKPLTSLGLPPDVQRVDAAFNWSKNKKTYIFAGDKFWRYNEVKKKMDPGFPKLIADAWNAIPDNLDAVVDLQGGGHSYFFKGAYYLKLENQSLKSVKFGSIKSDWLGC

Collagenase 3 = Collagenase 3 (Homo sapiens, UniProt P45452); experiment: Inhibition of human MMP13 using Mca-PQGL-(3-[2, 4-dinitrophenyl]-L-2, 3-diaminopropionyl)-AR-OH as substrate after 2 to 4 hrs by fluorescence assay
[8] = Volume of distribution in rat at 1 mg/kg, iv; type: ADME, organism-based; settings: in vivo
Rattus norvegicus [9] = experiment: (§1) Antiarthritic activity in MIA-induced osteoarthritis Lewis rat model assessed as decrease in aggrecan degradation products by measuring ARGNV levels in synovial fluid at 30 mg/kg, po bid starting on day 3 post MIA induction measured at 4 hrs post single oral dose on day 7 by ELISA relative to control; type: functional; parameters: scale not given: the % may be the effect or the level left
In short: (§2)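 Male Lewis rats aged 7-8 weeks received 3 mg freshly prepared MIA (sodium salt) in 0.9% saline intra-articularly into the right knee on day 0, with saline alone in the left knee. Inhibitor or vehicle (1% hydroxyethyl cellulose, 0.25% Tween 80, 0.05% antifoam) was given PO BID from day 3, with a single dose on day 7. Knees were saline-lavaged 4 h later, and aggrecan fragments were quantified by ELISA.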

[10] = Tmax in rat at 10 mg/kg, po; type: ADME, organism-based; settings: in vivo
[11] = Cmax in rat at 1 mg/kg, iv; type: ADME, organism-based; parameters: dose 1 mg/kg, route intravenous; settings: in vivo
[12] = Oral bioavailability in rat at 10 mg/kg; type: ADME, organism-based; settings: in vivo
[13] = AUC (0 to 24 hrs) in rat at 1 mg/kg, iv; type: ADME, organism-based; parameters: time < 24 hr, dose 1 mg/kg, route intravenous; settings: in vivo
In short: (§3)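 Rat plasma pharmacokinetics after IV dosing at 1 mg/kg or oral dosing at 10 mg/kg. Plasma concentrations were followed to 24 h.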

[14] = Half life in rat at 1 mg/kg, iv; type: ADME, organism-based; settings: in vivo
[15] = Clearance in rat at 1 mg/kg, iv; type: ADME, organism-based; settings: in vivo
[16] = AUC (0 to 24 hrs) in rat at 10 mg/kg, po; type: ADME, organism-based; parameters: dose 10 mg/kg, time < 24 hr, route oral; settings: in vivo; in short: as §3
[17] = Half life in rat at 10 mg/kg, po; type: ADME, organism-based; settings: in vivo
Rattus norvegicus [18] = experiment: as §1, with “10” for “30”; type: functional; parameters: scale not given: the % may be the effect or the level left; in short: as §2
[19] = Plasma concentration in rat at 10 mg/kg, po measured at 12 hrs post dose; type: ADME, organism-based
[20] = Plasma concentration in rat at 1 mg/kg, iv measured at 12 hrs post dose; type: ADME, organism-based
Rattus norvegicus [21] = experiment: as §1, with “75” for “30”; type: functional; parameters: scale not given: the % may be the effect or the level left; in short: as §2
[22] = Cmax in rat at 10 mg/kg, po; type: ADME, organism-based; parameters: dose 10 mg/kg, route oral; settings: in vivo

In the case of `O=C(CCc1ccc(C(F)(F)F)cc1)NC[C@@]1(C2CC2)NC(=O)NC1=O`, the IC50 [1] is reported as 4 nM, the IC50 [2] is reported as 5 nM and the IC50 [3] is reported as 5 nM. The IC50 [4] was 3400 nM, the Drug metabolism (Rattus norvegicus [5]) was “Metabolite_Notdetected” and the IC50 [6] was 52 nM. It also gave an IC50 (Stromelysin-1) of 660 nM, an IC50 [7] of 310 nM and an IC50 (Collagenase 3) of 320 nM.

In the case of `CC(C)[C@H](Cc1ccc(C(F)(F)F)cc1)C(=O)NC[C@@]1(C2CC2)NC(=O)NC1=O`, the Drug metabolism (Rattus norvegicus [5]) is reported as “Metabolite_Notdetected”.

In the case of `CC(C)(Cc1ccc(C(F)(F)F)cc1)C(=O)NC[C@@]1(C2CC2)NC(=O)NC1=O`, the Drug metabolism (Rattus norvegicus [5]) is reported as “Metabolite_Notdetected”.

For `C[C@@H](Cc1ccc(C(F)(F)F)cc1)C(=O)NC[C@@]1(C2CC2)NC(=O)NC1=O`, the IC50 [2] was 7 nM, the IC50 [4] was 1600 nM and the Drug metabolism (Rattus norvegicus [5]) was “Metabolite_Notdetected”. For the same compound, the IC50 (Stromelysin-1) was 2000 nM, the IC50 [7] was 280 nM and the IC50 (Collagenase 3) was 340 nM.

In the case of `O=C1NC(=O)[C@](CNC(=O)[C@@H](Cc2ccc(C(F)(F)F)cc2)C2CC2)(C2CC2)N1`, the Vd [8] is reported as 4.3 L/kg, the Activity (Rattus norvegicus [9]) is reported as 52% and the Tmax [10] is reported as 0.5 h. For the same compound, the Cmax [11] was 1600 nM, the bioavailability [12] was 100% and the Drug metabolism (Rattus norvegicus [5]) was “Metabolite_Notdetected”. The AUC(0-t) at 24 h [13] was 1.3 µM·h, the half-life [14] was 1.5 h and the IC50 (Stromelysin-1) was over 100000 nM. It also gave a clearance [15] of 33 mL/min/kg, an AUC(0-t) at 24 h [16] of 22 µM·h and a half-life [17] of 2.6 h. For the same compound, the Activity (Rattus norvegicus [18]) was 41%, the concentration at 12 h [19] was 29 nM and the concentration at 12 h [20] was under 5 nM. The Activity (Rattus norvegicus [21]) was 53% and the Cmax [22] was 6600 nM.

In the case of `C[C@@]1(O)CCCN(S(=O)(=O)c2ccc(OCc3ccc(F)cc3Cl)cc2)[C@H]1C(=O)NO`, the Activity (Rattus norvegicus [9]) is reported as 50%, the IC50 [2] is reported as under 1 nM and the Drug metabolism (Rattus norvegicus [5]) is reported as “Metabolite_Notdetected”.

`C[C@]1(CNC(=O)COc2ccc(Cl)cc2)NC(=O)NC1=O` showed an IC50 [2] of 70 nM.

With `CC[C@H](Cc1ccc(C(F)(F)F)cc1)C(=O)NC[C@@]1(C2CC2)NC(=O)NC1=O` the Drug metabolism (Rattus norvegicus [5]) was “Metabolite_Notdetected” and the IC50 [7] was 3000 nM.

In the case of `O=C1NC(=O)[C@](CNC(=O)c2cc3cc(C(F)(F)F)ccc3o2)(C2CC2)N1`, the IC50 [2] is reported as 9 nM.

For `C[C@H](Cc1ccc(C(F)(F)F)cc1)C(=O)NC[C@@]1(C2CC2)NC(=O)NC1=O`, the Drug metabolism (Rattus norvegicus [5]) was “Metabolite_Notdetected”.
